According to ChEMBL document CHEMBL4715714, “Design, synthesis and biological evaluation of thiosemicarbazones, hydrazinobenzothiazoles and arylhydrazones as anticancer agents with a potential to overcome multidrug resistance” (Eur J Med Chem, 2016):
Calls of active or inactive are those of the source. The rule behind the calls is not given here.

How the values were obtained:
MES-SA/Dx5 [1] = test: Cytotoxicity against human MES-SA/DX5 cells transfected with mCherry fluorescent protein assessed as inhibition of cell proliferation incubated for 72 hrs by fluorescent assay; type: functional, cell-based; settings: Homo sapiens, MES-SA/Dx5, 72 h
Outline: (§1)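 MES-SA and MES-SA/Dx5 cells were made to stably express mCherry by lentiviral transduction. Cells were seeded at 5000 (96-well) or 2500 (384-well) per well, allowed to attach 24 h, then treated with compound dilutions for 72 h. Viability was read as fluorescence, excitation 585 nm, emission 610 nm.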

MES-SA [2] = test: Cytotoxicity against human MES-SA cells transfected with mCherry fluorescent protein assessed as inhibition of cell proliferation incubated for 72 hrs by fluorescent assay; type: functional, cell-based; outline: as §1
KB-V1 = test: Cytotoxicity against human KB-V1 cells assessed as inhibition of cell proliferation incubated for 72 hrs by MTT assay; type: functional, cell-based; settings: KB-V1, 72 h
Outline: (§2)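 Cells were seeded (10000/well for A2780, 5000/well for MES-SA/Dx5 and KB-3-1/V1) and left to attach 12 h, then exposed to compound for 72 h. Medium was removed, and MTT (0.83 mg/mL) was added for 1 h at 37 °C. Cells were lysed in DMSO and absorbance read at 540 nm. Signal was corrected for unstained lysate background, normalized to untreated cells, and IC50 taken from a sigmoidal dose-response fit.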

MES-SA/Dx5 [3] = test: Cytotoxicity against human MES-SA/DX5 cells assessed as inhibition of cell proliferation incubated for 72 hrs by MTT assay; type: functional, cell-based; settings: for IC50: MES-SA/Dx5, 72 h; outline: as §2
MES-SA [4] = test: Cytotoxicity against human MES-SA cells assessed as inhibition of cell proliferation incubated for 72 hrs by MTT assay; type: functional, cell-based; outline: as §2
KB 3-1 = test: Cytotoxicity against human KB-3-1 cells assessed as inhibition of cell proliferation incubated for 72 hrs by MTT assay; type: functional, cell-based; settings: KB 3-1, 72 h; outline: as §2
[5] = Cytotoxicity against human A2780adr cells assessed as inhibition of cell proliferation incubated for 72 hrs by MTT assay; type: functional, cell-based; settings: A2780 ADR; outline: as §2
A2780 = test: Cytotoxicity against human A2780 cells assessed as inhibition of cell proliferation incubated for 72 hrs by MTT assay; type: functional, cell-based; settings: A2780, 72 h; outline: as §2
MES-SA/Dx5 [6] = test: Cytotoxicity against human MES-SA/DX5 cells incubated for 72 hrs in presence of efflux pump inhibitor, Tariquidar by MTT assay; type: functional, cell-based
Outline: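 Run as the 72 h MTT viability readout (12 h attachment, MTT 0.83 mg/mL for 1 h, DMSO lysis, A540), with the P-gp inhibitor Tariquidar at 1 µM co-present. IC50 came from sigmoidal fits of 2 to 4 independent experiments.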

MES-SA/Dx5 [7] = test: Cytotoxicity against human MES-SA/DX5 cells transfected with mCherry fluorescent protein incubated for 72 hrs in presence of efflux pump inhibitor, Tariquidar by fluorescence assay; type: functional, cell-based
Outline: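 The mCherry-expressing cells (lentiviral) were seeded at 5000 or 2500 per well, attached for 24 h, and exposed 72 h to compounds with Tariquidar coadministered. Live-cell signal was fluorescence at 585 nm excitation and 610 nm emission.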

[8] = Selectivity ratio of IC50 for human MES-SA cells transfected with mCherry to IC50 for human MES-SA/DX5 cells transfected with mCherry incubated for 72 hrs by fluorescent assay; type: functional
[9] = Selectivity ratio of IC50 for human MES-SA cells to IC50 for human MES-SA/DX5 cells incubated for 72 hrs by MTT assay; type: functional
Outline: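 The selectivity ratio is the IC50 in P-gp-negative parental cells divided by the IC50 in the P-gp-positive resistant partner.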

[10] = Homo sapiens, MES-SA, 72 h, read-out: IC50
[11] = Homo sapiens, MES-SA, 72 h, read-out: pIC50 (converted)

Compound	IC50 (MES-SA/Dx5 [1]; read-out: IC50)	IC50 (MES-SA/Dx5 [1]; read-out: pIC50 (converted))	IC50 (MES-SA [2]; [10])	IC50 (MES-SA [2]; [11])	further results
C/C(=N\NC(=S)Nc1ccc(C)cc1)c1ccccc1O	3460 nM	4370 nM	10900 nM	9770 nM	–
CCc1ccc(/C=N/NC(=S)Nc2ccc([N+](=O)[O-])cc2)nc1	11000 nM	–	10500 nM	–	IC50 (KB-V1; read-out: IC50): 8930 nM; IC50 (KB-V1; read-out: pIC50 (converted)): 8910 nM; IC50 (MES-SA/Dx5 [3]; read-out: IC50): 8020 nM; IC50 (MES-SA/Dx5 [3]; read-out: pIC50 (converted)): 8130 nM; IC50 (MES-SA [4]; read-out: IC50): 10900 nM; IC50 (MES-SA [4]; read-out: pIC50 (converted)): 10700 nM; IC50 (KB 3-1; read-out: IC50): 8030 nM; IC50 (KB 3-1; read-out: pIC50 (converted)): 7940 nM
CCc1ccc(/C=N/NC(=S)Nc2ccc(OC)cc2)nc1	56 nM	–	96 nM	–	IC50 (MES-SA/Dx5 [3]; read-out: IC50): 72 nM; IC50 (MES-SA/Dx5 [3]; read-out: pIC50 (converted)): 63.1 nM; IC50 (MES-SA [4]; read-out: IC50): 420 nM; IC50 (MES-SA [4]; read-out: pIC50 (converted)): 417 nM
C/C(=N\NC(=S)Nc1ccccc1C)c1ccccn1	92 nM	87.1 nM	30 nM	29.5 nM	–
O=C1Nc2ccccc2/C1=N/Nc1nc2ccccc2s1	–	–	–	–	IC50 (MES-SA [2]; mes-sa): Not Active; pIC50 (MES-SA/Dx5 [3]): inactive; pIC50 (MES-SA [4]): inactive
Cc1cc(/C=N/Nc2ccccn2)nc2ccccc12	400 nM	398 nM	560 nM	537 nM	–
O=[N+]([O-])c1ccc(NC(=S)N/N=C/c2ccccn2)cc1	2740 nM	2750 nM	2740 nM	2690 nM	IC50 (KB-V1; read-out: IC50): 1990 nM; IC50 (KB-V1; read-out: pIC50 (converted)): 1780 nM; IC50 (MES-SA/Dx5 [3]; read-out: IC50): 1830 nM; IC50 (MES-SA/Dx5 [3]; read-out: pIC50 (converted)): 1780 nM; IC50 (MES-SA [4]; read-out: IC50): 2700 nM; IC50 (MES-SA [4]; read-out: pIC50 (converted)): 2570 nM; IC50 ([5]; read-out: IC50): 1370 nM; IC50 ([5]; read-out: pIC50 (converted)): 1350 nM; IC50 (A2780; read-out: IC50): 670 nM; IC50 (A2780; read-out: pIC50 (converted)): 617 nM; IC50 (KB 3-1; read-out: IC50): 1050 nM; IC50 (KB 3-1; read-out: pIC50 (converted)): 1020 nM
O=[N+]([O-])c1ccc(O)c(/C=N/NC(=S)Nc2cccc(C(F)(F)F)c2)c1	11900 nM	–	16400 nM	–	–
NC(=S)N/N=C/c1ncccc1N [TRIAPINE]	2520 nM	–	1300 nM	–	Activity (MES-SA/Dx5 [6]): Active
COc1ccc(NC(=S)N/N=C/c2cccc(C)n2)cc1	4220 nM	4170 nM	4720 nM	4680 nM	–
COc1ccc(O)c(/C=N/Nc2nc3ccccc3s2)c1	11600 nM	9330 nM	14900 nM	13200 nM	–
COc1ccc(NC(=S)N/N=C(\C)c2ccccc2N)cc1	17700 nM	–	18500 nM	–	IC50 (KB-V1; read-out: IC50): 22300 nM; IC50 (KB-V1; read-out: pIC50 (converted)): 22400 nM; IC50 (MES-SA/Dx5 [3]; read-out: IC50): 8020 nM; IC50 (MES-SA/Dx5 [3]; read-out: pIC50 (converted)): 7940 nM; IC50 (MES-SA [4]; read-out: IC50): 10700 nM; IC50 (MES-SA [4]; read-out: pIC50 (converted)): 10500 nM; IC50 ([5]; read-out: IC50): 4870 nM; IC50 ([5]; read-out: pIC50 (converted)): 4900 nM; IC50 (A2780; read-out: IC50): 4350 nM; IC50 (A2780; read-out: pIC50 (converted)): 4270 nM; IC50 (KB 3-1; read-out: IC50): 20600 nM; IC50 (KB 3-1; read-out: pIC50 (converted)): 20400 nM
O=C1Nc2ccccc2/C1=N/NC(=S)Nc1cccc(C(F)(F)F)c1	1950 nM	–	3340 nM	–	Activity (MES-SA/Dx5 [6]): inactive; Activity (MES-SA/Dx5 [7]): inactive; IC50 (MES-SA/Dx5 [3]; read-out: IC50): 1400 nM; IC50 (MES-SA [4]; read-out: IC50): 2060 nM; Ratio IC50 [8]: 2.42; Ratio IC50 [9]: 1.44
O=[N+]([O-])c1ccc(O)c(/C=N/Nc2nc3ccccc3s2)c1	1990 nM	1860 nM	4070 nM	3800 nM	–
C/C(=N\NC(=S)Nc1ccccc1C(F)(F)F)c1ccccn1	161 nM	141 nM	33 nM	32.4 nM	–
Oc1ccccc1/C=N/NC(=S)Nc1ccccc1	6450 nM	4790 nM	14000 nM	11500 nM	Activity (MES-SA/Dx5 [7]): Active; Ratio IC50 [8]: 2.23
FC(F)(F)c1ccccc1NC(=S)N/N=C/c1ccccn1	160 nM	138 nM	130 nM	120 nM	–
C/C(=N\Nc1ccccn1)c1cc(C)c2ccccc2n1	290 nM	295 nM	300 nM	288 nM	–
